MrgX1 antag = blocks BAM8-22 activation of human MrgX1 receptor; Q96LB2; AID 588676; B-score at 10 µM; MRGX1-HEK293 calcium flux, Fluo-4, BAM8-22 antagonism; hits give low values; 1.3% of 310,000 active;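 active = calcium-response B-score plate-corrected more than 3 library SD below zero, starting fluorescence within 5 deviations, no agonist response on first addition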;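 note: peak minus trough fluorescence over baseline after final BAM8-22 challenge near maximal dose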
Target sequence (Q96LB2 whole entry, looked up): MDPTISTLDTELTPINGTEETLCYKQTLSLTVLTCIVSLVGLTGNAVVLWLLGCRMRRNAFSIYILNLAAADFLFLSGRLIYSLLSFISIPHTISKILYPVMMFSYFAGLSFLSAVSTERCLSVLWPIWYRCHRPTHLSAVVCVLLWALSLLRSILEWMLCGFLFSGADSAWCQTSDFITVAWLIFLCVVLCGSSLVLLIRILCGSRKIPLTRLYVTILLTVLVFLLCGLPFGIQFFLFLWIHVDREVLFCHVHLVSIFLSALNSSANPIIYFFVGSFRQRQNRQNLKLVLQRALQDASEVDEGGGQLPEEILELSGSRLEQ
RGS4 inh = inhibitors of human RGS4. P49798. HEK293 M3R/RGS4 inducible, Fluo-4 calcium flux; hits give high values; triggered by carbachol at its EC20. B-score at 10 µM. 0.45% of 310,000 active. AID 463165;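 active = B-score, a plate-corrected calcium signal, over three deviations above library mean, with baseline fluorescence within five deviations of library mean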;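 note: RGS4 expression induced by doxycycline in cells with stable M3 receptor; B-score is computed from the integrated fluorescence ratio over baseline after carbachol; higher B-score means a larger calcium signal and so more RGS4 inhibition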
RGS4 act = potentiators or activators of RGS4. HEK293 M3R/inducible RGS4, carbachol calcium flux Fluo4; hits give low values. B-score at 10 µM. 0.92% of 310,000 active;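 active = B-score of the integrated calcium signal more than 4 SD below the library mean, with starting fluorescence not abnormally high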;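 note: negative B-score means reduced calcium response which marks RGS4 activation or potentiation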
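Detection: kinetic calcium fluorescence imaging with Fluo4-AM dye, 2 µM / Material: HEK293 cells with stable M3R and inducible RGS4 / Schedule: recording 10 s baseline at 1 Hz, 100 s post-agonist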
MrgX1 agonist = agonists of human MrgX1 receptor | Q96LB2 | MrgX1-HEK293 cells, Fluo-4 calcium fluorescence, agonist mode; hits give high values | B-score at 10 µM | 0.44% of 310,000 active | AID 588627;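 active = calcium response B-score plate-corrected fluorescence ratio at least 3 library SD, with starting fluorescence B-score inside 5 SD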
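Assay system: stable human MrgX1 HEK293 cell line. Quantity: 15,000 cells per well. Schedule: cells plated overnight, dye loaded 0.5 h 37 °C, 0.5 h room temperature. Detection: Fluo-4 NW calcium-flux fluorescence, kinetic read. Read-out basis: peak-minus-minimum fluorescence over baseline, converted to B scores. Control set: positive and negative control wells on each plate.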
MrgX1 PAM = human MrgX1 positive allosteric modulation, primary screen | 0.63% of 310,000 active | Q96LB2 | AID 588675 | B-score at 10 µM | MrgX1-HEK293, Fluo-4 calcium flux, FDSS; hits give high values;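 active = plate-corrected calcium response at least 3 library SD above typical, normal starting fluorescence, not activating the receptor alone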;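 note: compound read alongside a low EC10 to EC30 dose of BAM8-22 agonist; peak minus trough fluorescence over baseline measured at the second addition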
RGS4 act valid = RGS4 activation, validation assay; shares compounds with RGS4 act; 89% of 1,100 active; inhibition, % at 10 µM; AID 602282; HEK293 M3R/RGS4 inducible, carbachol calcium flux Fluo4;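 active = inhibition above 3 SD of the buffer control wells, cut at about 41% in these data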;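 note: signal is the integrated peak-minus-minimum Fluo4 fluorescence over baseline ratio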
RGS4 act ctr = activity in cells without induced RGS4 expression | shares compounds with RGS4 act | HEK293 M3R non-induced RGS4, Fluo4 calcium flux; after carbachol challenge at its EC90 | inhibition, % at 10 µM | 82% of 1,100 active | AID 602283;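 active = inhibition exceeding 3 SD of buffer-only control wells, cut at about 26% in these data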;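 note: percent drop in integrated peak-minus-baseline over baseline Fluo4 ratio after carbachol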
The depositor's hits bear a star; i = inactive; . = no result shown. An excerpt weighted towards active compounds, which were near 3.5% of everything screened.

SMILES | MrgX1 antag | RGS4 inh | RGS4 act | MrgX1 agonist | MrgX1 PAM | RGS4 act valid | RGS4 act ctr
CC(=O)N1CCC(N2CCCC(C(=O)c3cccc(Cl)c3)C2)CC1 (configuration not stated) | i | i | -10* | i | i | 79.5* | 83.8*
O=C1C(=O)c2ccccc2-c2ccccc21 | i | i | i | i | i | . | .
Brc1ccc(-[n+]2c(-c3ccccc3)cc(-c3ccccc3)cc2-c2ccccc2)cc1 | i | i | -8.58* | i | i | . | .
COc1cccc(C(=O)C2CN(C)CC2c2ccc(Cl)cc2)c1 (configuration not stated) | i | i | i | i | i | . | .
C[N+]12CCC(CC1)C(C(O)(c1ccccc1)c1cccs1)C2 (configuration not stated) | i | i | -7.73* | i | i | . | .
CC(Cc1ccccc1)NCC(=O)Nc1cc(N(C)C)nc2ccccc12 (configuration not stated) | i | i | i | i | i | . | .
COc1ccn(C)c(=O)c1C#N | i | i | i | i | i | . | .
O=C(O)c1ccc(-[n+]2c(-c3ccccc3)cc(-c3ccccc3)cc2-c2ccccc2)cc1 | i | i | i | i | i | . | .
CCOc1cccc(CNCCc2c(C)[nH]c3ccc(OC(F)(F)F)cc23)c1O | -5.29* | i | -8.92* | i | i | 90.0* | 89.8*
COc1ccc(-[n+]2c(-c3ccccc3)cc(-c3ccc(C)cc3)cc2-c2ccccc2)cc1 | -6.69* | i | -7.55* | i | 14.3* | . | .
Oc1ccccc1-[n+]1c(-c2ccccc2)cc(-c2ccccc2)cc1-c1ccccc1 | i | i | -7.4* | i | 12.5* | . | .
Nc1ccc2c(c1)Cc1ccccc1-2 | i | i | i | i | i | . | .
O=C1CC(=O)N(c2cccc(Cl)c2)C(=O)N1 | i | i | i | i | i | . | .
CN1C[C@H](CO)C[C@@H]2c3cccc4[nH]cc(c34)C[C@H]21 | i | i | i | i | i | . | .
OC(c1cccc(Cl)c1)(c1cccc(Cl)c1)C1CN2CCC1CC2 (configuration not stated) | i | i | -13.8* | i | i | 93.0* | 93.3*
OC(c1ccccc1)(c1ccccc1)C1CN2CCC1CC2 (configuration not stated) | i | i | -7.45* | i | i | . | .
CN1CCN(c2cccc3c2C(=O)c2ccccc2C3=O)CC1 | . | i | i | . | . | . | .
CC(Cc1ccccc1Sc1ccc(O)cc1)N(C)C (configuration not stated) | i | i | -9.19* | i | i | 95.0* | 93.8*
COc1ccc(C(=O)C2CCCN(C3CSCCSC3)C2)c(OC)c1 (configuration not stated) | i | i | -7.74* | i | i | 45.0* | 83.8*
CC(=O)N1N=C2C3CCN(CC3)C2C1c1ccc(C)cc1 (configuration not stated) | i | i | i | i | i | . | .
CN1C(=O)C(=Cc2coc3ccccc3c2=O)C(=O)N(C)C1=O | i | i | i | i | i | . | .
COc1cc(/C=C/c2nc3ccccc3c(=O)n2-c2ccc(O)cc2)ccc1O | i | i | -8.17* | i | i | . | .
Cc1cc(N2CCCC2)ccc1C=C(C#N)C#N | -5.47* | i | i | i | i | . | .
O=C1NC(=O)C(=Cc2ccc(-c3ccc(S(=O)(=O)N4CCOCC4)cc3)o2)C(=O)N1 | i | i | i | i | i | . | .

Screening data: PubChem BioAssay, Johns Hopkins Ion Channel Center
